SKKanGAS inh = S. pyogenes SKKanGAS growth inhibitors in kanamycin, primary screen, streptokinase expression inhibitor project, SKKanGAS strain, BacTiter-Glo luminescence; AID 1662, 2009; 300,000 tested, 1.3% active; 6 h; inhibition, % at 7.5 µM;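 active = mean replicate score, as percent of positive control median, at least 50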;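 note: strain carries kanamycin resistance gene driven by streptokinase promoter and grows in 40 µg/ml kanamycin; loss of luminescence reflects streptokinase promoter inhibition or plain growth inhibition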
ASAP1 GAP inh = inhibitors of human ASAP1 ArfGAP activity, primary screen, biochemical, fluorescence polarization; Arf-GAP with SH3 domain, ANK repeat and PH domain-containing protein 1 (Homo sapiens), …; ASAP1-stimulated ARF1 GTP hydrolysis, GDP FP detection; inhibition, % at 16.5 µM; 360,000 tested, 0.19% active; AID 624377, 2012; in the data active = inhibition above about 25%
Target sequence (Q9ULH1 325-724 limits assumed): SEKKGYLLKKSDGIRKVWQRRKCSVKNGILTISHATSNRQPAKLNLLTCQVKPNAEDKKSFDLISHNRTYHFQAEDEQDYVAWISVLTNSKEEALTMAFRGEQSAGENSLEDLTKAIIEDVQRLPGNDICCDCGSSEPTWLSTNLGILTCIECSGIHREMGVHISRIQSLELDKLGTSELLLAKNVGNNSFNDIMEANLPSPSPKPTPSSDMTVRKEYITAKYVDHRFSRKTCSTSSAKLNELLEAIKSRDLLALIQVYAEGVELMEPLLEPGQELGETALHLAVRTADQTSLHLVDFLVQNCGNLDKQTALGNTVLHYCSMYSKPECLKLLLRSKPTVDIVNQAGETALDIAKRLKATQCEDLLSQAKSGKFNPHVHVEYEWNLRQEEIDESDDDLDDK
Calb FLC = C. albicans growth inhibition with fluconazole, primary screen, CaCi-2 strain, Alamar Blue fluorescence; C. albicans CaCi-2 (fluconazole-resistant clinical isolate) + fluconazole, 48 h; growth inhibition, % (test concentration not listed); 300,000 tested, 0.57% active;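 active = growth inhibition above about 58% in most replicates, limit read from the data, passing the limit was not always enough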;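 note: all wells also contain fluconazole at 8 µg/ml as a sub-toxic cotreatment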
sPLA2-III inh = human group III sPLA2 inhibitors, primary screen, biochemical, QFRET, BODIPY PC-A2 liposome substrate | Group 3 secretory phospholipase A2 (Homo sapiens), Q9NZ20 | QFRET BODIPY PC-A2 liposome hydrolysis, fluorescence | inhibition, % at 12.2 µM | 370,000 tested, 0.56% active;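 active = inhibition above mean plus 3 SD of compounds lying within the high and low control bounds, cut at about 19% in these data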
ARFGAP1 inh = inhibitors of rat ARFGAP1 GAP activity, primary screen, biochemical, fluorescence polarization, GDP tracer. ADP-ribosylation factor GTPase-activating protein 1 (Rattus norvegicus), Q62848. Arfgap1-stimulated ARF1 GTP hydrolysis, GDP FP detection. inhibition, % at 16.5 µM. 360,000 tested, 0.26% active. AID 651572, 2012;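 active = inhibition above a per-plate limit, mean inhibition of low control wells plus 3 SD, cut at about 25% in these data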
Target sequence (Q62848 1-136 limits assumed): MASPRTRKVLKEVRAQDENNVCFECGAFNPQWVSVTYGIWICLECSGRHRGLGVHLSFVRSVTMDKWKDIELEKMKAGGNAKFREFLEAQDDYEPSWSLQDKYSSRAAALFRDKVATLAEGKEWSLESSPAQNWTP
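Material – truncated rat Arfgap1 GAP domain · Buffer or medium – HEPES-based buffer, pH 7.5 · Reagent – human ARF1(Δ1-17)-GTP substrate · Dosing – 16.5 µM single point, 1.26% DMSO · Schedule – GTP hydrolysis reaction 2 h at 25 °C · Technique – GDP detection by fluorescence polarization · Benchmarks – No-Arfgap1 wells (100%) versus DMSO full-reaction wells (0%) · Repeats – single replicate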
Each line names hits and unclear results; the compound was inactive in the other large screens. A selection: hits, their analogues and other compounds. The true share with any hit is near 2.3%.

CC(=O)Nc1ncnc2c1c(-c1ccc(Cl)cc1)nn2C(C)(C)C	Calb FLC 102
O=C(c1nc2ccc(Cl)cn2c1CN1CCCC1)N1CCc2ccccc2C1	none
Cc1ccc(Nc2cc(C)nn2-c2nc(C)cc(C)n2)cc1	SKKanGAS inh 100.5
COCC(=O)NC(c1ccccc1)c1ccccc1	none
O=C(COC(=O)c1ncc(Cl)c(Cl)c1Cl)Nc1ccccc1OC(F)F	none
O=C(COc1cccc2cccnc12)N/N=C/c1ccccc1O	SKKanGAS inh 99
O=C(NN=Cc1c(O)ccc2ccccc12)c1ccncc1	none (no result: SKKanGAS inh, Calb FLC)
CN[C@H]1C[C@H]2c3cc(-c4ccccc4C)ccc3CCN2C[C@H]1[C@H](C)O	none (no result: SKKanGAS inh, ASAP1 GAP inh, Calb FLC, ARFGAP1 inh)
O=[N+]([O-])c1ccccc1NCCNc1ncc(C(F)(F)F)cc1Cl	SKKanGAS inh 52
Cc1ccc(C)c(NC(=O)CSc2nc3nc(-c4cccs4)cc(C(F)(F)F)c3c(=O)[nH]2)c1	SKKanGAS inh 57
COc1ccccc1C(=O)NC(=S)Nc1ccc(N2CCN(C(=O)c3ccco3)CC2)cc1	SKKanGAS inh 88.3
CC1(C)CC(=O)C=C(Nc2ccc([N+](=O)[O-])cc2)C1	Calb FLC 78
Cc1ccc2nc(-c3ccccn3)c(NC3CCCC3)n2c1	SKKanGAS inh 96.3
COC(=O)C1=C(C)N(C)C(=NCc2ccc(C(F)(F)F)cc2)NC1c1ccc(Cl)cc1 (centres undefined)	none (no result: SKKanGAS inh, Calb FLC)
N=C1S/C(=C\c2ccc(-c3cccc(Cl)c3)o2)C(=O)N1c1nccs1	SKKanGAS inh 131
Cc1noc(C)c1-c1ccc(C(=O)NCc2ccc(Cl)cc2)c2occc12	none (no result: SKKanGAS inh, Calb FLC)
CCc1nnc(NC(=O)Cn2ccc(C(F)(F)F)n2)s1	Calb FLC 95
CC(Oc1ccc(Cl)cc1Cl)C(=O)NC(=S)N1CCc2ccccc21 (centres undefined)	SKKanGAS inh 104.4
COc1ccc(Cn2ccc3ccc(-c4ccc5ccn(Cc6ccccc6)c5c4)cc32)cc1	none (no result: SKKanGAS inh, ASAP1 GAP inh, Calb FLC, ARFGAP1 inh)
NC(c1csc(Nc2ccccn2)n1)C1CCCCC1 (centres undefined)	none (no result: SKKanGAS inh, Calb FLC)
CCOc1ccccc1C1C2=C(COC2=O)Nc2cc3c(cc21)OCO3 (centres undefined)	Calb FLC 82.5
O=C(Nc1ccc(N2CCN(C(=O)c3ccco3)CC2)c(Cl)c1)c1c(F)c(F)c(F)c(F)c1F	SKKanGAS inh 50.1
CCOC(=O)[C@@]12CCCC3=C1N(CCC3)C(=O)[C@H]2CC(=O)NCCCCc1ccccc1	none (no result: SKKanGAS inh, ASAP1 GAP inh, Calb FLC, ARFGAP1 inh)
NNC(=O)c1cc(O)c(O)c(O)c1	Calb FLC 95.2
COc1ccc(-c2oc3ccc(N4CCOCC4)cc3c2C#Cc2ccc(N)cc2)cc1	none
CCN(Cc1ccccc1)S(=O)(=O)c1ccc(C(=O)Nc2nnc(C3CC3)o2)cc1	SKKanGAS inh 98
O=C1c2cccn2CC2Cc3ccccc3N12 (centres undefined)	none (no result: SKKanGAS inh, ASAP1 GAP inh, Calb FLC, ARFGAP1 inh)
CCC(C)n1cnc2c(c1=O)c1nc3ccccc3nc1n2-c1ccc2c(c1)OCCO2 (centres undefined)	none
CCOC(=O)c1c(NC(=S)NCC2CCCO2)sc(C)c1C (centres undefined)	Calb FLC 85
Cc1nc2nc(C)n(CCN3CCOCC3)c(=O)c2c(-c2cccc([N+](=O)[O-])c2)c1C(=O)CCCCCCCCCCN1CCC(c2ccccc2)(c2ccccc2)CC1	none (no result: SKKanGAS inh, Calb FLC)
COc1ccc(Oc2c(Br)cnn(Cc3cccc4ccccc34)c2=O)cc1	none (no result: SKKanGAS inh, ASAP1 GAP inh, Calb FLC, ARFGAP1 inh)
O=C(O)c1ccc2c(c1)[C@@H]1C=CC[C@@H]1[C@H](c1ccccn1)N2	Calb FLC 110
Cc1ccc(C(=O)COC(=O)c2cc(Cl)nc3ccccc23)cc1C	none
O=C(NCCc1c[nH]c2ccccc12)OCc1cn(Cc2cc(F)cc(F)c2)nn1	none (no result: SKKanGAS inh, ASAP1 GAP inh, Calb FLC, ARFGAP1 inh)
COc1ccc(-c2cc(C)no2)cc1S(=O)(=O)N(C)c1cccc(C)c1	Calb FLC 92.3
CC(C)(C)C(=O)N(Cc1nc2ccccc2c(=O)[nH]1)Cc1cccs1	none
O=C(NC(=S)Nc1nc(-c2ccc(Br)cc2)cs1)c1ccco1	Calb FLC inconclusive
COc1ccc(-c2c[n+]3c(n2-c2ccccc2)CCCCC3)cc1	Calb FLC 112.3

Assay outcomes from PubChem.
